One data set deals with MV4-11. The experiment in a line: Cytotoxicity against human MV411 cells after 72 hrs by MTS assay. In kind it is functional, cell-based. The settings on record: MV4-11, 72 h. In outline: (§1)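 Commercial screen: tumour cells seeded at 0.5 to 100 x 10³ cells/well the day before dosing, then exposed 72 h to compound in duplicate, 9 serial 3.16-fold dilutions from 198 µM top concentration. MTS added for a further 4 h at 37 °C, absorbance read; IC50 taken as 50% inhibition of viability by curve fitting.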
A general note: Tetrazolium dyes change colour on reduction, which living cells bring about.

For the next data set, the system named is HEL 92.1.7. The experiment in a line: Cytotoxicity against human HEL 92.1.7 cells after 72 hrs by MTS assay. The data set is classed as functional, cell-based. The note with it: HEL 92.1.7, 72 h. In short, it runs like this:
as §1

A further data set has as its system MCF7. The experiment in a line: Cytotoxicity against human MCF7 cells after 72 hrs by MTS assay. In kind it is functional, cell-based. The note with it: MCF7, 72 h. In outline: as §1
In the next data set the test system is MIA PaCa-2. The experiment in a line: Cytotoxicity against human MIAPaCa2 cells after 72 hrs by MTS assay. The data set is classed as functional, cell-based. The note with it: MIA PaCa-2, 72 h. In short, it runs like this: as §1
The nature of data set [1]: Cytotoxicity against human Hs445 cells after 72 hrs by MTS assay. In kind it is functional, cell-based. The settings on record: Hs 445, 72 h. In short, it runs like this:
as §1

In another data set the test system is RL. The experiment in a line: Cytotoxicity against human RL cells after 72 hrs by MTS assay. In kind it is functional, cell-based. In short, it runs like this:
as §1

The test system of the next data set is SW-620. The experiment in a line: Cytotoxicity against human SW620 cells after 72 hrs by MTS assay. The data set is classed as functional, cell-based. The note with it: SW-620, 72 h. In short, it runs like this: as §1
The test system of a further data set is Chikungunya virus. As to the kind of experiment: Antiviral activity against Chikungunya virus infected in African green monkey Vero cells assessed as reduction in virus-induced cytopathic effect pretreated for 1 hr followed by viral infection measured after 3 days by crystal violet staining based assay. The data set is classed as functional, organism-based. (Protection from cytopathic effect is a common read-out in antiviral testing.)

Data set [2] in a line: Cytotoxicity against African green monkey Vero cells measured after 3 days by CelltiterGlo luminescence assay. The note with it: chlorocebus sabaeus. The data set is classed as cell-based. In outline:
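Vero cells seeded and left overnight; growth medium then replaced by serial compound dilutions, added in triplicate; medium-only wells defined 0% cytotoxicity. On day 3 cells were lysed and ATP content measured by luciferase luminescence (CellTiter-Glo); CC50 obtained from a 4-PL curve fit.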
Background: Cellular ATP, detected with luciferase, serves as a proxy for viable cell number.

Usually IC50 stands for the concentration that inhibits the measured activity by half. `C[C@H](NP(=O)(OC[C@H]1O[C@@H](n2c(I)c(F)c(=O)[nH]c2=O)[C@H](O)[C@@H]1O)Oc1cccc2ccccc12)C(=O)OCc1ccccc1` (some centres undefined): the IC50 in the data set on MV4-11 was 0.08 µM; in the data set on HEL 92.1.7, 0.4 µM; in the data set on MCF7 it was 3.93 µM; with MIA PaCa-2, 0.63 µM; in data set [1], 0.71 µM; in the data set with RL, 0.4 µM. Besides, it took 0.52 µM to reach half-maximal inhibition in the data set with SW-620 (IC50).
For the compound `C[C@H](NP(=O)(OC[C@H]1O[C@@H](n2c(I)c(F)c(=O)[nH]c2=O)[C@H](O)[C@@H]1O)Oc1ccccc1)C(=O)OC1CCCCC1` (some centres undefined), the IC50 in the data set on MV4-11 was determined as 0.74 µM; with HEL 92.1.7, 4.1 µM; in the data set with MCF7, 8.12 µM; in the data set on MIA PaCa-2 it was 4.57 µM; in data set [1], 3.8 µM; with RL, 2.6 µM. The compound further had an IC50 in the data set with SW-620 of 4.84 µM.
As for `CCOC(=O)[C@H](C)NP(=O)(OC[C@H]1O[C@@H](n2c(N=[N+]=[N-])c(F)c(=O)[nH]c2=O)[C@H](O)[C@@H]1O)Oc1ccccc1` (some centres undefined), the concentration for half-maximal inhibition (IC50) in the data set with MV4-11 is greater than 50 µM; in the data set on HEL 92.1.7, greater than 50 µM; in the data set on MCF7 it was greater than 50 µM; in the data set with MIA PaCa-2, greater than 50 µM; in [1], 44 µM; with RL, greater than 50 µM. The compound also displayed a half-maximal inhibitory concentration (IC50) in the data set with SW-620 greater than 50 µM.
Consider `CCCCCCOC(=O)[C@H](C)NP(=O)(OC[C@H]1O[C@@H](n2c(N=[N+]=[N-])c(F)c(=O)[nH]c2=O)[C@H](O)[C@@H]1O)Oc1cccc2ccccc12` (some centres undefined), for which the 50% inhibitory concentration (IC50) amounted to 6.2 µM in the data set on MV4-11; 10 µM in the data set on HEL 92.1.7; 31 µM in the data set with MCF7; 24 µM in the data set on MIA PaCa-2; 6 µM in [1]; 9 µM in the data set on RL. The compound also gave an IC50 in the data set with SW-620 of 21 µM.
As for `O=c1[nH]c(=O)n([C@@H]2O[C@H](CO)[C@@H](O)[C@H]2O)c(I)c1F`, the IC50 was found to be 0.04 µM in the data set on MV4-11; 0.1 µM in the data set on HEL 92.1.7; 0.67 µM in the data set on MCF7; 0.02 µM in the data set with MIA PaCa-2; 0.38 µM in data set [1]; 0.1 µM with RL. Half-maximal inhibition in the data set on SW-620 (IC50) was put at 0.5 µM.
`C[C@H](NP(=O)(OC[C@H]1O[C@@H](n2c(N=[N+]=[N-])c(F)c(=O)[nH]c2=O)[C@H](O)[C@@H]1O)Oc1ccccc1)C(=O)OCc1ccccc1` (some centres undefined): the half-maximal inhibitory concentration (IC50) in the data set on MV4-11 is 8 µM; in the data set with HEL 92.1.7 it was 17 µM; in the data set on MCF7, 20 µM; with MIA PaCa-2, 22 µM; in [1], 23 µM; in the data set with RL, 21 µM. The compound further had an IC50 in the data set on SW-620 of 13 µM.
One may read the EC50 as the concentration that produces a half-maximal response. The term CC50 denotes the concentration giving 50% cytotoxicity. In the case of `CCCCCCOC(=O)[C@H](C)NP(=O)(OC[C@H]1O[C@@H](n2c(C)c(F)c(=O)[nH]c2=O)[C@H](O)[C@@H]1O)Oc1ccccc1` (some centres undefined), the IC50 (in the data set on MV4-11; with HEL 92.1.7; in the data set with MCF7; with MIA PaCa-2; in [1]; in the data set on RL) was greater than 50 µM each time. Further, the half-inhibitory concentration (IC50) with SW-620 was greater than 50 µM. For the same compound, the concentration giving a half-maximal response (EC50) with Chikungunya virus was greater than 200 µM. In [2], this compound displayed a CC50 at 72 h greater than 200 µM.
Turning to `CCCCCOC(=O)[C@H](C)NP(=O)(OC[C@H]1O[C@@H](n2c(I)c(F)c(=O)[nH]c2=O)[C@H](O)[C@@H]1O)Oc1ccccc1` (some centres undefined), the IC50 was found to be 0.2 µM in the data set on MV4-11; 0.5 µM in the data set on HEL 92.1.7; 7.83 µM with MCF7; 1.31 µM with MIA PaCa-2; 2.6 µM in data set [1]; 0.8 µM with RL. This compound also registered an IC50 with SW-620 of 1.12 µM.
With `Cc1c(F)c(=O)[nH]c(=O)n1[C@@H]1O[C@H](COP(=O)(N[C@@H](C)C(=O)OCc2ccccc2)Oc2ccccc2)[C@@H](O)[C@H]1O` (some centres undefined), the IC50 (in the data set on MV4-11; with HEL 92.1.7; in the data set on MCF7; in the data set with MIA PaCa-2; in data set [1]; in the data set on RL) was greater than 50 µM throughout. Moreover, the concentration for half-maximal inhibition (IC50) in the data set with SW-620 was greater than 50 µM.
For `Cc1c(F)c(=O)[nH]c(=O)n1[C@@H]1O[C@H](COP(=O)(N[C@@H](C)C(=O)OCc2ccccc2)Oc2cccc3ccccc23)[C@@H](O)[C@H]1O` (some centres undefined), the IC50 (in the data set with MV4-11; with HEL 92.1.7; in the data set on MCF7; in the data set on MIA PaCa-2; in data set [1]; in the data set with RL) was greater than 50 µM throughout. In the data set on SW-620, this compound gave a 50% inhibitory concentration (IC50) greater than 50 µM. The EC50 with Chikungunya virus was greater than 200 µM. The same compound gave a CC50 at 72 h in data set [2] greater than 200 µM.
Regarding `CCc1c(F)c(=O)[nH]c(=O)n1[C@@H]1O[C@H](COP(=O)(N[C@@H](C)C(=O)OCc2ccccc2)Oc2cccc3ccccc23)[C@@H](O)[C@H]1O` (some centres undefined), the IC50 with HEL 92.1.7 is greater than 50 µM; in the data set on MCF7, greater than 50 µM; in data set [1], 10 µM; in the data set with RL, 27 µM; in the data set with SW-620, 12 µM. In addition, in the data set with Chikungunya virus, the EC50 is greater than 50 µM. This compound registered a CC50 at 72 h in [2] of 53.1 µM.
Take `C[C@H](NP(=O)(OC[C@H]1O[C@@H](n2c(N=[N+]=[N-])c(F)c(=O)[nH]c2=O)[C@H](O)[C@@H]1O)Oc1cccc2ccccc12)C(=O)OCc1ccccc1` (some centres undefined): the 50% inhibitory concentration (IC50) in the data set on MV4-11 was found to be 6.3 µM; in the data set on HEL 92.1.7 it was 29 µM; in the data set with MCF7 it was 44 µM; in the data set with MIA PaCa-2, 27 µM; in data set [1], 15 µM; with RL, 12 µM. The same compound came in with an IC50 in the data set on SW-620 of 28 µM. The half-maximal effective concentration (EC50) in the data set with Chikungunya virus is greater than 200 µM. In data set [2], the half-maximal cytotoxic concentration (CC50) at 72 h worked out at 81.8 µM.
Take `[N-]=[N+]=Nc1c(F)c(=O)[nH]c(=O)n1[C@@H]1O[C@H](CO)[C@@H](O)[C@H]1O`: the half-maximal inhibitory concentration (IC50) came to 6.6 µM in the data set on MV4-11; 10 µM with HEL 92.1.7; 6 µM in the data set on MCF7; 11 µM with MIA PaCa-2; 14 µM in data set [1]; 10 µM in the data set with RL. Besides, in the data set with SW-620, the IC50 was determined as 8 µM. In the data set on Chikungunya virus, the concentration for a half-maximal effect (EC50) is greater than 200 µM. This compound also returned a 50% cytotoxic concentration (CC50) at 72 h in data set [2] of 47 µM.
For the compound `Cc1c(F)c(=O)[nH]c(=O)n1[C@@H]1O[C@H](COP(=O)(N[C@@H](C)C(=O)OCC(C)(C)C)Oc2cccc3ccccc23)[C@@H](O)[C@H]1O` (some centres undefined), the IC50 (with MV4-11; in the data set on HEL 92.1.7; in the data set with MCF7; in the data set with MIA PaCa-2; in [1]; in the data set on RL) was greater than 50 µM each time. In the data set with SW-620, this compound came in with a 50% inhibitory concentration (IC50) greater than 50 µM. Also, the EC50 in the data set on Chikungunya virus was greater than 200 µM. Further, the CC50 at 72 h in [2] is 81.3 µM.
As for `Cc1c(F)c(=O)[nH]c(=O)n1[C@@H]1O[C@H](CO)[C@@H](O)[C@H]1O`, the IC50 was 2 µM in the data set on MV4-11; 14 µM in the data set on HEL 92.1.7; 5.4 µM in the data set on MCF7; 12 µM with MIA PaCa-2; 7 µM in data set [1]; 16 µM with RL. It took 8.5 µM to reach half-maximal inhibition in the data set on SW-620 (IC50). For the same compound, the EC50 in the data set with Chikungunya virus is greater than 200 µM. For the same compound, the CC50 at 72 h in data set [2] is 9.04 µM.
For the compound `CCc1c(F)c(=O)[nH]c(=O)n1[C@@H]1O[C@H](CO)[C@@H](O)[C@H]1O`, the half-maximal inhibitory concentration (IC50) (with HEL 92.1.7; with MCF7; in [1]; in the data set on RL; with SW-620) was greater than 50 µM each time. In addition, the EC50 in the data set with Chikungunya virus was greater than 200 µM. Besides, the CC50 at 72 h in data set [2] is greater than 200 µM.

Source of the values: ChEMBL document CHEMBL4219052, “Synthesis and biological evaluation of 6-substituted-5-fluorouridine ProTides” (Bioorg Med Chem, 2018).
